Source: ChEMBL document CHEMBL4680254, “Design, synthesis and discovery of 2(1H)-quinolone derivatives for the treatment of pulmonary fibrosis through inhibition of TGF-β/smad dependent and independent pathway” (Eur J Med Chem, 2020)
Active and inactive are the calls of the source. The rule behind the calls is not given here.

Key:
[1] = system: NRK-49F; assay: Inhibition of TGF-beta-induced collagen-1 protein expression in rat NRK-49F cells at 20 to 40 uM incubated for 24 hrs by Western blotting analysis; assay type: functional, cell-based; settings: dose 20-40 µM
[2] = system: Mus musculus; assay: Anti-fibrotic activity in C57BL/6 mouse model of bleomycin-induced lung fibrosis assessed as survival rate at 50 mg/kg, po administered for 30 days starting from day 1 post bleomycin treatment; assay type: functional, organism-based; settings: time 30.0 day
Summary of the method: (§1)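 Survival was followed in male C57BL/6 mice (8 weeks, n=10 per group) after one intratracheal bleomycin dose of 3 U/kg in 0.075 mL saline. Oral dosing was daily, days 1–30 (prevention) or days 8–21 (treatment), with survival curves plotted.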

[3] = system: NRK-49F; assay: Inhibition of TGF-beta-induced collagen accumulation in rat NRK-49F cells at 10 uM incubated for 2 days by PSR staining based microscopic analysis relative to control; assay type: functional; settings: 48 h, time 2 day
Summary of the method: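 NRK-49F cells were grown 3 days in DMEM with 5% FBS, then 2 days in DMEM with 1% ITS. Next came 2 days with TGF-β 5 ng/ml plus or minus compound 10 µM. Cells were fixed in 4% paraformaldehyde and stained 4 h with 0.1% Picrosirius Red, then rinsed with acetic acid. Dye was eluted with 0.1 M NaOH and OD read at 540 nm. Inhibition = […] ×100%, in triplicate.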

[4] = system: Mus musculus; assay: Anti-fibrotic activity in C57BL/6 mouse model of bleomycin-induced lung fibrosis assessed as reduction in inflammatory cell infiltration at 50 mg/kg, po administered for 30 days starting from day 1 post bleomycin treatment by hematoxylin and eosin staining based microscopic analysis; assay type: functional, organism-based; settings: time 30.0 day
Summary of the method: (§2)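 Male C57BL/6 mice, 8 weeks old, n=10 per group; lung fibrosis from one intratracheal instillation of bleomycin 3 U/kg in 0.075 mL saline, saline-only controls. Daily oral dosing days 1–30 (prevention) or days 8–21 (treatment). Left lungs fixed in 10% formalin 24 h, paraffin-embedded, 5 µm sections stained with H&E (also Masson's trichrome) and examined by microscopy.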

[5] = system: Mus musculus; assay: Anti-fibrotic activity in C57BL/6 mouse model of bleomycin-induced lung fibrosis assessed as protection of alveolar tissue structure at 50 mg/kg, po administered from day 8 to day 21 post bleomycin treatment by hematoxylin and eosin staining based microscopic analysis; settings: time 14.0 day
[6] = Oral bioavailability in Sprague-Dawley rat at 5 mg/kg; assay type: ADME, organism-based; settings: in vivo
Summary of the method: (§3)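 Rats were given a single 5 mg/kg dose intravenously or orally, and plasma concentration–time curves were followed. t1/2, tmax, AUC0-t and oral bioavailability (n = 5) were derived from these curves.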

[7] = system: L929; assay: Antimigratory activity in mouse L929 cells assessed as inhibition of TGF-beta-induced cell migration at 10 uM incubated for 24 hrs by wound healing assay; assay type: functional, cell-based
Summary of the method: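 Mouse L929 fibroblasts (MEM, 10% FBS, 37 °C, 5% CO₂) were grown to confluence and scratched with a pipette tip to a 100 µm wound. They were then kept in serum-free medium with or without TGF-β 5 ng/ml and compound 10 µM for 24 h. Wounds were imaged by light microscopy at 0, 12 and 24 h.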

[8] = system: Mus musculus; assay: Anti-fibrotic activity in C57BL/6 mouse model of bleomycin-induced lung fibrosis assessed as reduction in collagen deposition by measuring hydroxyproline content in lung at 50 mg/kg, po administered for 30 days starting from day 1 post bleomycin treatment; assay type: functional, organism-based; settings: time 30.0 day
Summary of the method: (§4)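 In the bleomycin mouse model (male C57BL/6, 8 weeks, 3 U/kg intratracheal in saline, n=10 per group), daily oral dosing ran days 1–30 or days 8–21. Right lungs were dried, acid hydrolysed, filtered and brought to pH 6.5–8.0. Hydroxyproline was read by chloramine-T spectrophotometry with a kit.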

[9] = system: NRK-49F; assay: Inhibition of TGF-beta-induced alpha-SMA protein expression in rat NRK-49F cells at 20 to 40 uM incubated for 24 hrs by Western blotting analysis; assay type: functional, cell-based; settings: dose 20-40 µM
[10] = system: Mus musculus; assay: Anti-fibrotic activity in C57BL/6 mouse model of bleomycin-induced lung fibrosis assessed as protection of alveolar tissue structure at 50 mg/kg, po administered for 30 days starting from day 1 post bleomycin treatment by hematoxylin and eosin staining based microscopic analysis; assay type: functional, organism-based; settings: time 30.0 day; summary of the method: as §2
[11] = system: Mus musculus; assay: Anti-fibrotic activity in C57BL/6 mouse model of bleomycin-induced lung fibrosis assessed as reduction in collagen deposition by measuring hydroxyproline content in lung at 50 mg/kg, po administered for […] starting from day 8 post bleomycin treatment; assay type: functional, organism-based; settings: time 14.0 day; summary of the method: as §4
[12] = target: Mothers against decapentaplegic homolog 3 (Rattus norvegicus) (UniProt P84025); assay: Inhibition of TGF-beta induced SMAD3 phosphorylation in rat NRK-49F cells at 20 to 40 uM pretreated with compound for 1 to 2 hrs followed by TGF-beta stimulation for 1 hr by Western blot analysis; assay type: cell-based; settings: dose 20-40 µM, time 2-3 hrs
Summary of the method: (§5)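 NRK-49F cells were pretreated with or without compound (20 and 40 µM) for 1 or 2 h, then stimulated with TGF-β 5 ng/mL for 1 h. Lysates were made in RIPA with PMSF and protease inhibitors, and 30–40 µg protein was run on 10–12% SDS-PAGE and moved to PVDF. Blots were probed for phospho- and total Smad2, Smad3, p38 and ERK1/2, with GAPDH as loading control and ECL detection.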

[13] = AUC (0 to t) in Sprague-Dawley rat at 5 mg/kg, po; assay type: ADME, organism-based; parameters: dose 5 mg/kg; settings: in vivo
Summary of the method: (§6)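 Rats received a single 5 mg/kg dose, either intravenously or orally. AUC0-t was derived from plasma concentration–time curves after that one dose. n = 5 per the reported oral data.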

[14] = system: Mus musculus; assay: Anti-fibrotic activity in C57BL/6 mouse model of bleomycin-induced lung fibrosis assessed as survival rate at 50 mg/kg, po administered for […] starting from day 8 post bleomycin treatment; assay type: functional, organism-based; settings: time 14.0 day; summary of the method: as §1
[15] = Tmax in Sprague-Dawley rat at 5 mg/kg, iv; assay type: ADME, organism-based; settings: in vivo; summary of the method: as §3
[16] = Effect on total Smad2 expression in TGFbeta-stimulated rat NRK-49F at 20 to 40 uM preincubated for 1 to 2 hrs followed by TGF-beta stimulation and measured after 1 hr by Western blot analysis; settings: dose lower 20 µM, time lower 2 hrs, dose upper 40 µM, time upper 3 hrs; summary of the method: as §5
[17] = system: Mus musculus; assay: Anti-fibrotic activity in C57BL/6 mouse model of bleomycin-induced lung fibrosis assessed as reduction in inflammatory cell infiltration at 50 to 100 mg/kg, po administered for 30 days starting from day 1 post bleomycin treatment by hematoxylin and eosin staining based microscopic analysis; assay type: functional, organism-based; settings: dose 50-100 mg/kg, time 30.0 day; summary of the method: as §2
[18] = system: Mus musculus; assay: Anti-fibrotic activity in C57BL/6 mouse model of bleomycin-induced lung fibrosis assessed as suppression of smad3 phosphorylation level in lung at 50 to 100 mg/kg, po administered for 30 days starting from day 1 post bleomycin treatment by immunohistochemistry staining based microscopic analysis; assay type: functional, organism-based; settings: dose 50-100 mg/kg, time 30.0 day
Summary of the method: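 Male C57BL/6 mice, 8 weeks, got intratracheal bleomycin 3 U/kg in 0.075 mL saline, then daily oral dosing days 1–30. Left lungs were formalin-fixed (10%, 24 h) and paraffin-embedded; 5 µm sections were incubated with antibody at 4 °C overnight for immunohistochemistry of phospho-Smad3 and imaged by microscopy.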

[19] = Tmax in Sprague-Dawley rat at 5 mg/kg, po; assay type: ADME, organism-based; settings: in vivo; summary of the method: as §3
[20] = Effect on total p38 expression in TGFbeta-stimulated rat NRK-49F at 20 to 40 uM preincubated for 1 to 2 hrs followed by TGF-beta stimulation and measured after 1 hr by Western blot analysis; assay type: tissue-based; settings: dose lower 20 µM, time lower 2 hrs, dose upper 40 µM, time upper 3 hrs; summary of the method: as §5
[21] = system: Mus musculus; assay: Anti-fibrotic activity in C57BL/6 mouse model of bleomycin-induced lung fibrosis assessed as reduction in collagen deposition by measuring hydroxyproline content in lung at 100 mg/kg, po administered for […] starting from day 8 post bleomycin treatment; assay type: functional, organism-based; settings: time 14.0 day; summary of the method: as §4
[22] = system: Mus musculus; assay: Anti-fibrotic activity in C57BL/6 mouse model of bleomycin-induced lung fibrosis assessed as protection of alveolar tissue structure at 100 mg/kg, po administered for […] starting from day 8 post bleomycin treatment by hematoxylin and eosin staining based microscopic analysis; assay type: functional, organism-based; settings: time 14.0 day; summary of the method: as §2
[23] = Effect on total […] expression in TGFbeta-stimulated rat NRK-49F at 20 to 40 uM preincubated for 1 to 2 hrs followed by TGF-beta stimulation and measured after 1 hr by Western blot analysis; settings: dose lower 20 µM, time lower 2 hrs, dose upper 40 µM, time upper 3 hrs; summary of the method: as §5
[24] = Cytotoxicity against rat NRK-49F cells assessed as cell survival rate at 10 uM incubated for 72 hrs by MTT assay; assay type: cell-based; settings: read-out: Activity
Summary of the method: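 NRK-49F cells were seeded at 0.5×10^5 cells/ml, cultured overnight, then exposed to compound 10 µM for 72 h. MTT was added and incubated 4 h, formazan dissolved in DMSO and absorbance read. Survival = (treated − zero)/(blank − zero) A ×100%, done in triplicate.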

[25] = system: Mus musculus; assay: Anti-fibrotic activity in C57BL/6 mouse model of bleomycin-induced lung fibrosis assessed as reduction in collagen deposition by measuring hydroxyproline content in lung at 50 to 100 mg/kg, po administered for 30 days starting from day 1 post bleomycin treatment; assay type: functional, organism-based; settings: dose 50-100 mg/kg, time 30.0 day; summary of the method: as §4
[26] = target: Mitogen-activated protein kinase 1 and 3 (ERK2 and ERK1) (Rattus norvegicus) (UniProt P63086+P21708); assay: Inhibition of TGF-beta induced ERK1/2 phosphorylation in rat NRK-49F cells at 20 to 40 uM pretreated with compound for 1 to 2 hrs followed by TGF-beta stimulation for 1 hr by Western blot analysis; assay type: cell-based; settings: dose 20-40 µM, time 2-3 hrs; summary of the method: as §5
[27] = system: NRK-49F; assay: Inhibition of TGF-beta induced p38 phosphorylation in rat NRK-49F cells at 20 to 40 uM pretreated with compound for 1 to 2 hrs followed by TGF-beta stimulation for 1 hr by Western blot analysis; assay type: cell-based; settings: dose 20-40 µM, time 2-3 hrs; summary of the method: as §5
[28] = target: Mothers against decapentaplegic homolog 2 (Rattus norvegicus) (UniProt O70436); assay: Inhibition of TGF-beta induced SMAD2 phosphorylation in rat NRK-49F cells at 20 to 40 uM pretreated with compound for 1 to 2 hrs followed by TGF-beta stimulation for 1 hr by Western blot analysis; assay type: cell-based; settings: dose 20-40 µM, time 2-3 hrs; summary of the method: as §5
[29] = Effect on total Smad3 expression in TGFbeta-stimulated rat NRK-49F at 20 to 40 uM preincubated for 1 to 2 hrs followed by TGF-beta stimulation and measured after 1 hr by Western blot analysis; settings: dose lower 20 µM, time lower 2 hrs, dose upper 40 µM, time upper 3 hrs; summary of the method: as §5
[30] = system: Mus musculus; assay: Anti-fibrotic activity in C57BL/6 mouse model of bleomycin-induced lung fibrosis assessed as survival rate at 50 to 100 mg/kg, po administered for 30 days starting from day 1 post bleomycin treatment; assay type: functional, organism-based; settings: dose 50-100 mg/kg, time 30.0 day; summary of the method: as §1
[31] = Half life in Sprague-Dawley rat at 5 mg/kg, po; assay type: ADME, organism-based; settings: in vivo; summary of the method: as §3
[32] = AUC (0 to t) in Sprague-Dawley rat at 5 mg/kg, iv; assay type: ADME, organism-based; parameters: dose 5 mg/kg; settings: in vivo; summary of the method: as §6
[33] = system: Mus musculus; assay: Anti-fibrotic activity in C57BL/6 mouse model of bleomycin-induced lung fibrosis assessed as protection of alveolar tissue structure at 50 to 100 mg/kg, po administered for 30 days starting from day 1 post bleomycin treatment by hematoxylin and eosin staining based microscopic analysis; assay type: functional, organism-based; settings: dose 50-100 mg/kg, time 30.0 day; summary of the method: as §2
[34] = Half life in Sprague-Dawley rat at 5 mg/kg, iv; assay type: ADME, organism-based; settings: in vivo; summary of the method: as §3

Chain of Mothers against decapentaplegic homolog 3 (Rattus norvegicus) (P84025 whole entry, looked up): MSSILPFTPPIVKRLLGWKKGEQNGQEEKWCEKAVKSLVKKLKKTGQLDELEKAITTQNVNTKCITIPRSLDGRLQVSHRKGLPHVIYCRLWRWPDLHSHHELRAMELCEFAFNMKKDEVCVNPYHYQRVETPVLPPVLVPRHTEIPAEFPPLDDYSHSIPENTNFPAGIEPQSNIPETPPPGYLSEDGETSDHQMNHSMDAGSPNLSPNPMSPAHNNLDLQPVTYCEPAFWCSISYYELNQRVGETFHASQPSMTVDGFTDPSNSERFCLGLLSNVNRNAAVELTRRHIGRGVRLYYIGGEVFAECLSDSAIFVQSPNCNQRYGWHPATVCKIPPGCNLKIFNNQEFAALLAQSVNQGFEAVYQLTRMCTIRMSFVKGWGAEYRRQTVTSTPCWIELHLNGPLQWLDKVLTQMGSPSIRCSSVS
Chain of Mitogen-activated protein kinase 1 and 3 (ERK2 and ERK1) (Rattus norvegicus) (P21708 whole entry, looked up): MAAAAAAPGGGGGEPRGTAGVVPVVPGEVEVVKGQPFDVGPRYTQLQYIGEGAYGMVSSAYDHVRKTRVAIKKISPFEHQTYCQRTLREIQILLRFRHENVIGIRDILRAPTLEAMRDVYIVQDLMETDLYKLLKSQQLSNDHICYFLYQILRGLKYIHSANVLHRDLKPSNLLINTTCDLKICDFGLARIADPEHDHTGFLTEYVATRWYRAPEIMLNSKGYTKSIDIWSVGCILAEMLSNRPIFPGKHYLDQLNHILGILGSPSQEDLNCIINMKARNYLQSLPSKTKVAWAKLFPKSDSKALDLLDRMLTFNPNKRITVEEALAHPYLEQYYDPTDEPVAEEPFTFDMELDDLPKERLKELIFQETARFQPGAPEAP
Chain of Mitogen-activated protein kinase 1 and 3 (ERK2 and ERK1) (Rattus norvegicus) (P63086 whole entry, looked up): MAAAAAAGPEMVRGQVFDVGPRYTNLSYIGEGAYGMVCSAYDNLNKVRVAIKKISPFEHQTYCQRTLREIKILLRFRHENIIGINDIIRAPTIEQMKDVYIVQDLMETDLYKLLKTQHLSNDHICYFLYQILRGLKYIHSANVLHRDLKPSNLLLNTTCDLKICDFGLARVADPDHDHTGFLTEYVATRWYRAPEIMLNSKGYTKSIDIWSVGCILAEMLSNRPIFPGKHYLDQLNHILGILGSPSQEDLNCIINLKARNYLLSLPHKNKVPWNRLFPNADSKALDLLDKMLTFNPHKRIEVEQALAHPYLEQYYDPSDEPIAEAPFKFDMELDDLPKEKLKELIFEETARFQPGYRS
Chain of Mothers against decapentaplegic homolog 2 (Rattus norvegicus) (O70436 whole entry): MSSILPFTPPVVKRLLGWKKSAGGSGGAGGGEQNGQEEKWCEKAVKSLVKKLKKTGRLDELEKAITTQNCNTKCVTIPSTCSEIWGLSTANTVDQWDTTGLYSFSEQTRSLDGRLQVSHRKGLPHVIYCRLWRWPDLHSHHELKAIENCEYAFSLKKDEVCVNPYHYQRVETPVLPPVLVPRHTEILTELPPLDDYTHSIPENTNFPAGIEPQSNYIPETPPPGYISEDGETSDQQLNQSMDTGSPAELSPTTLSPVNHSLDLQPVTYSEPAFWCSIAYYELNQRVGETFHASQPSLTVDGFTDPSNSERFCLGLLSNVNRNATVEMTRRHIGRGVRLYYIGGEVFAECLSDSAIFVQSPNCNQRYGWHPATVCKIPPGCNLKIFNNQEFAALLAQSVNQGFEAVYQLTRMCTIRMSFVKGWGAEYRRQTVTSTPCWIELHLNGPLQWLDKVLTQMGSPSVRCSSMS

## COC(=O)c1ccc2c(c1)NC(=O)/C2=C(\Nc1ccc(N(C)C(=O)CN2CCN(C)CC2)cc1)c1ccccc1 [NINTEDANIB]
[1]
  inhibition: Active
[2]
  Activity: Active
[3]
  inhibition at 10 µM: 95.5%
[4]
  Activity: Active
[5]
  Activity: inactive
[6]
  bioavailability: 12%
[7]
  inhibition: Active
[8]
  Activity: Active
[9]
  inhibition: Active
[10]
  Activity: Active
[11]
  Activity: inactive

## O=C(CN1CCN(C(=O)C2CC2)CC1)Nc1ccc(Oc2cc(=O)[nH]c3ccccc23)c(F)c1
[12]
  inhibition: Dose-dependent effect
[13]
  AUC(0-t): 5460 ng·h/mL
[14]
  Activity: Active
[1]
  inhibition: Active
[3]
  inhibition at 10 µM: 87.5%
[15]
  Tmax: 4.8 min
[6]
  bioavailability: 41.5%
[16]
  Activity: Non-Toxic
[7]
  inhibition: Active
[17]
  Activity: Active
[18]
  Activity: Active
[9]
  inhibition: Active
[19]
  Tmax: 4.33 h
[20]
  Activity: Non-Toxic
[21]
  Activity: Active
[22]
  Activity: Active
[23]
  Activity: Non-Toxic
[24]
  viability at 72 h, 10 µM: 97.5%
[25]
  Activity: Active
[26]
  inhibition: Active
[27]
  inhibition: Active
[28]
  inhibition: Dose-dependent effect
[29]
  Activity: Non-Toxic
[30]
  Activity: Active
[31]
  half-life: 210 min
[32]
  AUC(0-t): 13100 ng·h/mL
[33]
  Activity: Active
[34]
  half-life: 263 min
